We go through 167 variants from the RNAGym collection of RNA variant scans (doi:10.1126/science.aae0568).

Fewer inactive variants are shown than the library holds.

B1: tRNA (parent)
chain: GUUCCGUUGGCGUAAUGGUAACGCGUCUCCCUCCUAAGGAGAAGACUGCGGGUUCGAGUCCCGUACGGAACG

This data set covers variants of B1. In words: yeast fitness relative to wild type (ratio to wild type); higher = fitter; tRNA-Arg(CCU), competitive growth, 37 C, YPD. Put shortly: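 Variants of the tRNA-Arg(CCU) gene, chemically synthesised with a 3% per-site mutation rate at 69 sites, were placed at the native genomic locus in Saccharomyces cerevisiae. The pooled strains were competed in YPD at 37°C for 24 hours in six parallel replicates. Gene amplicons from the start population and from each end population were read by 100-nucleotide paired-end sequencing. Darwinian fitness relative to wild type came from changes in genotype frequencies; genotypes needed ≥ 100 starting reads, and estimates < 0.5 were set to 0.5.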
As to A14G G38C A57G A70G, the yeast fitness is at most 0.5.
Regarding A14G C27U C55A, the yeast fitness is 0.56.
On to A14G G39C A70U, for which the yeast fitness is 0.717.
Regarding A14G C66G, the yeast fitness is 0.761.
For A14G C24U A45C G51U U59C, the yeast fitness is at most 0.5.
For the variant A14G C49U, the yeast fitness is 0.908.
As to A14G C49G, the yeast fitness was 0.815.
As for A14G C29U A57C, the yeast fitness is at most 0.5.
A14G C34G A43C: the yeast fitness is 0.591.
For A14G C46A A57G, the yeast fitness came out at 0.743.
Turning to A14G G39C, the yeast fitness stood at 0.678.
Consider A14G C30A A45G C60G, for which the yeast fitness turned out to be 0.668.
As to A14G G18A U26A A70C, the yeast fitness was at most 0.5.
In the case of A14G C29G U47G G58A it was at most 0.5.
Consider A14G G17C C24U A69U, for which the yeast fitness was at most 0.5.
For the variant A14G C29G C31U C55U A69C, the yeast fitness is at most 0.5.
Under A14G C27G C31U stands 0.501.
On to A14G C30G A36C A69U, for which the yeast fitness was at most 0.5.
In the case of A14G G23A C34A, the yeast fitness is at most 0.5.
Under A14G C34G A43C A65G stands 0.558.
For the variant A14G G18C C31A A69U, the yeast fitness was at most 0.5.
In the case of A14G G18C G52C C55A, the yeast fitness is at most 0.5.
Regarding A14G C27A A37C G44A, the yeast fitness came out at 0.563.
Take A14G C29A: the yeast fitness was found to be 0.581.
Turning to A14G C55A, the yeast fitness is at most 0.5.
With A14G C55U, the yeast fitness was determined as 0.553.
In the case of A14G C30A C34G C62U, the yeast fitness was at most 0.5.
With A14G C29G A37G, the yeast fitness is at most 0.5.
In the case of A14G C29U C62U A70U, the yeast fitness came to 0.536.
As for A14G C33U G38A C55U, the yeast fitness is at most 0.5.
For A14G C34A C60A, the yeast fitness was at most 0.5.
For the variant A14G C31G A37U A65U, the yeast fitness stood at 0.529.
Turning to A14G C34A A69C, the yeast fitness worked out at 0.605.
On to A14G G23A U35C A37C, for which the yeast fitness is 0.5.
Under A14G C27G C34G A37U C62U stands at most 0.5.
For the variant A14G G23A A40U A42C G58C, the yeast fitness was at most 0.5.
As for A14G G23A C29G G68C, the yeast fitness is at most 0.5.
A14G G41A: the yeast fitness stood at 0.981.
Take A14G G18C G50C: the yeast fitness was at most 0.5.
Consider A14G C34G, for which the yeast fitness stood at 0.608.
Turning to A14G C31A C46U G56C A69U, the yeast fitness was at most 0.5.
On to A14G C30A G50A G51A A69G, for which the yeast fitness was at most 0.5.
On to A14G G23C C27A, for which the yeast fitness is at most 0.5.
Turning to A14G C34U A40G, the yeast fitness worked out at 0.541.
As to A14G G23A C27G, the yeast fitness is at most 0.5.
Regarding A14G C30U A42G A57U, the yeast fitness is at most 0.5.
Under A14G G18C stands 0.559; under A14G C31G G58A, at most 0.5; under A14G C31U C55A A70G, at most 0.5.
Turning to A14G C46G, the yeast fitness was found to be 0.989.
As to A14G C60G, the yeast fitness came to 0.507.
Turning to A14G C60A, the yeast fitness came out at 0.523.
Take A14G G23A G38C C46U: the yeast fitness came to 0.621.
In the case of A14G C34A G38C G48A A69C it was at most 0.5; in that of A14G C33U A43G, at most 0.5.
In the case of A14G C29U G41A U54G A69U, the yeast fitness was determined as 0.621.
Take A14G C49A C61U C62G: the yeast fitness was at most 0.5.
With A14G C30U A43C G52A, the yeast fitness is at most 0.5.
Consider A14G C27G A37G U59G, for which the yeast fitness is at most 0.5.
With A14G C62U G68C, the yeast fitness was at most 0.5.
Consider A14G C46G A69U, for which the yeast fitness came to 0.861.
As for A14G G25A A40U C49U C60A G63A, the yeast fitness is at most 0.5.
A14G G38C A65C: the yeast fitness was at most 0.5.
Consider A14G G48A, for which the yeast fitness came to 0.868.
With A14G G39C C55A A65G, the yeast fitness was at most 0.5.
Take A14G C27U: the yeast fitness was found to be 0.974.
For A14G C27A, the yeast fitness is 0.916.
As to A14G G23C C27A G51A, the yeast fitness is at most 0.5.
On to A14G C46G G51C, for which the yeast fitness was at most 0.5.
A14G G18C C29G C34U A45C: the yeast fitness is at most 0.5.
In the case of A14G C30U C46U G50A it was 0.602.
A14G C46U G50C C55U A57U C62G: the yeast fitness was found to be 0.571.
Take A14G G18C C29G G56C: the yeast fitness was at most 0.5.
On to A14G C31G C33U G38C G58C C66G, for which the yeast fitness is at most 0.5.
For the variant A14G C31G C46G, the yeast fitness is 0.577.
Consider A14G G44A A57U, for which the yeast fitness worked out at 0.576.
Under A14G C61U A70U stands 0.835.
As for A14G C29U G41A G63A, the yeast fitness is at most 0.5.
As for A14G G44A G67C, the yeast fitness was at most 0.5.
As for A14G C30G A57G, the yeast fitness was at most 0.5.
As to A14G C27G C31A C33G C49U G58C, the yeast fitness was at most 0.5.
Take A14G C31G A45U C62U: the yeast fitness was 0.669.
With A14G C29U C31U C33U, the yeast fitness turned out to be 0.543.
A14G G17C G58C: the yeast fitness is at most 0.5.
As for A14G G18A U32A G44A A65C, the yeast fitness is at most 0.5.
For A14G C24U G63C, the yeast fitness was at most 0.5.
Consider A14G C33U A40U C62G, for which the yeast fitness is 0.68.
Under A14G C29G A43U C46U stands at most 0.5.
For the variant A14G C34A C49U G51C C61U, the yeast fitness is at most 0.5.
Turning to A14G G25A C30A A42C, the yeast fitness was at most 0.5.
Consider A14G C33U U47A G51C C62U, for which the yeast fitness worked out at 0.514.
For A14G C49U U64A, the yeast fitness came out at 0.537.
With A14G G39C G68A A70U, the yeast fitness was at most 0.5.
With A14G G44A C46A G52A C66U, the yeast fitness is at most 0.5.
Take A14G C29G C62U: the yeast fitness was determined as 0.573.
On to A14G C31A U47C A70U, for which the yeast fitness was at most 0.5.
Take A14G G18A U26A: the yeast fitness is at most 0.5.
As to A14G G18A C30U, the yeast fitness was 0.809.
In the case of A14G C55U A69U it was at most 0.5; in that of A14G C34A G38C, 0.676; in that of A14G C34U C66U A70U, at most 0.5.
Under A14G C24U U26G stands at most 0.5; under A14G C24U G51A, at most 0.5.
In the case of A14G C27U C33U U35C it was at most 0.5; in that of A14G C31G U54G A57C C62U, at most 0.5.
Regarding A14G C29U A45U, the yeast fitness was found to be 0.626.
In the case of A14G G17C C55A, the yeast fitness was at most 0.5.
Turning to A14G G17A A37U C62G, the yeast fitness was at most 0.5.
With A14G C30G A42U A45G A69U, the yeast fitness is at most 0.5.
In the case of A14G G39C U47C it was at most 0.5; in that of A14G C30G A36C, 0.525; in that of A14G C31G C33U G38C G58C G67U, at most 0.5.
As for A14G C33G, the yeast fitness is at most 0.5.
Consider A14G C33U, for which the yeast fitness turned out to be 0.616.
Under A14G C33A stands 0.516.
For the variant A14G G41A U47A, the yeast fitness turned out to be 0.591.
Under A14G C62G G68A stands at most 0.5.
With A14G C31U, the yeast fitness amounted to 0.932.
Take A14G C31A: the yeast fitness was determined as 0.752.
As to A14G G18C C24G U28C C30U G48C U53A, the yeast fitness turned out to be 0.665.
A14G G23A: the yeast fitness is 0.559.
Turning to A14G G23C, the yeast fitness came to 0.692.
A14G G44C: the yeast fitness was found to be 0.928.
On to A14G G44A, for which the yeast fitness came to 0.894.
With A14G C31U C55A, the yeast fitness is 0.552.
A14G C29U A65G: the yeast fitness is 0.555.
For A14G G17A A37G, the yeast fitness is 0.536.
Regarding A14G G17A, the yeast fitness was found to be 0.735.
Consider A14G C31U A42U A69U, for which the yeast fitness was found to be 0.544.
In the case of A14G C27A U54G G68C, the yeast fitness is at most 0.5.
Take A14G G48A C61A G68U: the yeast fitness is at most 0.5.
For A14G G38A A43G, the yeast fitness was at most 0.5.
Under A14G C34G C61A stands at most 0.5.
As for A14G C27G C34G A37U U64A A70C, the yeast fitness came to 0.522.
Turning to A14G C49U U54C, the yeast fitness was at most 0.5.
As to A14G C31U C55A G67A A70G, the yeast fitness was at most 0.5.
As for A14G C31G A37U, the yeast fitness was 0.533.
In the case of A14G G17A C34U C55G, the yeast fitness was at most 0.5.
With A14G C31G A45G G56U, the yeast fitness is at most 0.5.
For A14G G18A A21U U26C G48A, the yeast fitness is at most 0.5.
With A14G G18C A21U C29G C66U, the yeast fitness is at most 0.5.
Regarding A14G G25A C46G A57C, the yeast fitness is at most 0.5.
A14G G25C G51C C60U G67A: the yeast fitness was at most 0.5.
Turning to A14G C34G A43C A70G, the yeast fitness is at most 0.5.
As to A14G G17C G39A, the yeast fitness is at most 0.5.
In the case of A14G C30A C34A A43C C62U G63A, the yeast fitness is at most 0.5.
As for A14G G25A C30A G52C, the yeast fitness amounted to 0.548.
For the variant A14G C24U A65C, the yeast fitness worked out at 0.542.
In the case of A14G G25C C31U it was 0.692; in that of A14G C61A A69C, at most 0.5; in that of A14G G25A U32A, 0.56.
A14G C24U G67C: the yeast fitness was found to be 0.54.
A14G G17A A37U A43U C62G: the yeast fitness was at most 0.5.
In the case of A14G C62A, the yeast fitness worked out at 0.533.
Under A14G C27G C61U stands at most 0.5; under A14G C46G C62U, 0.725; under A14G G17C C24U C49U A69U, at most 0.5.
For the variant A14G G23C C29A, the yeast fitness was at most 0.5.
As for A14G G25A, the yeast fitness amounted to 0.856.
Under A14G G25C stands 0.976; under A14G C31U C49U, 0.809; under A14G C31U C49A, at most 0.5.
As for A14G C27G C34G A37U C61G, the yeast fitness is at most 0.5.
Regarding A14G C49G A57G, the yeast fitness amounted to 0.557.
As for A14G C31G A69C, the yeast fitness came to 0.652.
With A14G C49G C66U, the yeast fitness is 0.526.
On to A14G G25A A69U, for which the yeast fitness stood at 0.77.
